Here are results for three molecules from ChEMBL document CHEMBL1938337, “Discovery of novel, potent, and selective inhibitors of 3-phosphoinositide-dependent kinase (PDK1)” (J Med Chem, 2011).

Broadly, the inhibition is the change of the read-out against control, counted positive when it falls. The term IC50 denotes the concentration that inhibits the measured activity by half. By Ki is commonly meant a dissociation constant, usually derived from enzyme kinetics or from competition with a known ligand.

The target of data set [1] is Insulin receptor (Homo sapiens) (UniProt P06213). The data set can be described thus: Inhibition of INSR at 1 uM.
Sequence of Insulin receptor (Homo sapiens) (P06213 28-758 limits assumed): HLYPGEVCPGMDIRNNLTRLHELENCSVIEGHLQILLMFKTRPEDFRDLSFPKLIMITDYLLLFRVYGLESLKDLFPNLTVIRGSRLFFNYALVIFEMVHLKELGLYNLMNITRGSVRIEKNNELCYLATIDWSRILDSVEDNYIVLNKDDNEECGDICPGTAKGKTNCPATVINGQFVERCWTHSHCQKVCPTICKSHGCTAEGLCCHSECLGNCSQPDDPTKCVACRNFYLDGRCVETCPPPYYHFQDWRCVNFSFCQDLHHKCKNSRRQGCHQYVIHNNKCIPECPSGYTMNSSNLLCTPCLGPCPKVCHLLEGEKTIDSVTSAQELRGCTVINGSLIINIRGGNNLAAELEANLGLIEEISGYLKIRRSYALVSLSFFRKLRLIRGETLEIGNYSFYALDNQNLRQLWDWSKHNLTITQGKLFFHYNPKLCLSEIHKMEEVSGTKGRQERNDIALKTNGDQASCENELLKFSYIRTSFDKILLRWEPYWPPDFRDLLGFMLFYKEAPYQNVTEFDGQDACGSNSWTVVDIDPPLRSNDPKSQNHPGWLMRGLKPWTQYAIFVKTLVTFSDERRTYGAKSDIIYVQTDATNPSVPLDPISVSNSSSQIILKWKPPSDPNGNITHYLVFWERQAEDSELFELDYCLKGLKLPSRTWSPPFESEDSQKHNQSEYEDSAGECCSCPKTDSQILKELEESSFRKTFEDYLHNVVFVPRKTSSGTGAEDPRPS
Sequence of Insulin receptor (Homo sapiens) (P06213 763-1382 limits assumed): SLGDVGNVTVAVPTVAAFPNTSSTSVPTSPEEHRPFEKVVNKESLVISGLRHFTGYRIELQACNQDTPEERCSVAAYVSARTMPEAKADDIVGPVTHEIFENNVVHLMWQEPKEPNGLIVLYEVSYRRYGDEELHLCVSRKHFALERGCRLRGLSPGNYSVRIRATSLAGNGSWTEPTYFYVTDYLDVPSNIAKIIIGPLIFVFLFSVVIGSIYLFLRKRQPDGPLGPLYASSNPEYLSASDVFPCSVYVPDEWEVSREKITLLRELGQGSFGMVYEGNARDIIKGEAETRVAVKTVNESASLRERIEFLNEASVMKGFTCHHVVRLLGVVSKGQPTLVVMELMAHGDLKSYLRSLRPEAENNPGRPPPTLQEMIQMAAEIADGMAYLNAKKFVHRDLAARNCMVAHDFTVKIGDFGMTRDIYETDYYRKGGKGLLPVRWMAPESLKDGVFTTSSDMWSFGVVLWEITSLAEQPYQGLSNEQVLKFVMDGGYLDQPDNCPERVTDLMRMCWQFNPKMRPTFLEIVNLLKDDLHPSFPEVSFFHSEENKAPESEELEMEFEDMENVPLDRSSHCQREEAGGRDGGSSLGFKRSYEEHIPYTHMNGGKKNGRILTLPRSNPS
Data set [2] deals with T1, Serine/threonine-protein kinase TAO2 (Homo sapiens) (UniProt Q9UL54).
T1 sequence (whole entry): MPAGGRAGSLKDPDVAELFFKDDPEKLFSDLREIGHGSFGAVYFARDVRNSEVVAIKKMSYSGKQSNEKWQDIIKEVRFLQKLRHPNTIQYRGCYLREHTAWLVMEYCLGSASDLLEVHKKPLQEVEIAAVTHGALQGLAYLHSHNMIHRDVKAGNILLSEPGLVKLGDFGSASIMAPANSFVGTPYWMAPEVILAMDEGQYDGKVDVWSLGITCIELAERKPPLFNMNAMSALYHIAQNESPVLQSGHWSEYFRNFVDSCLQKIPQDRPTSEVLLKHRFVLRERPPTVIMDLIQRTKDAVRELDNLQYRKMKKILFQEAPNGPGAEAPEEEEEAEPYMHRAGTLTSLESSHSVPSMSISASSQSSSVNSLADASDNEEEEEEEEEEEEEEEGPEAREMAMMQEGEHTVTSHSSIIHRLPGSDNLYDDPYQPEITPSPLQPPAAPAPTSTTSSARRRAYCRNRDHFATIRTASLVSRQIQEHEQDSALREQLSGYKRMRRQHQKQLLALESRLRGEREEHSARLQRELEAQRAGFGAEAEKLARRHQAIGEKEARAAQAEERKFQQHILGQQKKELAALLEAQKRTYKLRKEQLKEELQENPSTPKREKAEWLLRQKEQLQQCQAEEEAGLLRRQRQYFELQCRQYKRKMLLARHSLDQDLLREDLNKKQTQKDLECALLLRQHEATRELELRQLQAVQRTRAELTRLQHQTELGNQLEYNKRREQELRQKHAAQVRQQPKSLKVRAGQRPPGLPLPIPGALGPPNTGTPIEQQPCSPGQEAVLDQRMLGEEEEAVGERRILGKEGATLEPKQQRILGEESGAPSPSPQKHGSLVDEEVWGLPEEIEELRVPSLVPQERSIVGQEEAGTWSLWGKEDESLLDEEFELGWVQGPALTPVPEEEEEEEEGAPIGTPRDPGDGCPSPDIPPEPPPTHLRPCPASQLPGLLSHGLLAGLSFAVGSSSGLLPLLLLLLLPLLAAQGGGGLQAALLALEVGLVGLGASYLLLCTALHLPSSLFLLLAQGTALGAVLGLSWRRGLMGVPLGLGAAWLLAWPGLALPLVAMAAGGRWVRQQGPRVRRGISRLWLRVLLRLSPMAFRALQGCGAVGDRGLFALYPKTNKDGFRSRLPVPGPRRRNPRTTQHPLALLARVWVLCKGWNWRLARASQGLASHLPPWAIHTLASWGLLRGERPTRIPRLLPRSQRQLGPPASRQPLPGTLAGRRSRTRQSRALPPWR
The data set can be described thus: Inhibition of TAOK2 at 1 uM.

Data set [3] deals with T2, Glycogen synthase kinase-3 beta (Homo sapiens, UniProt P49841). Kind of data set: Inhibition of GSK3B at 1 uM.
Target sequence in this assay (P49841 whole entry, looked up): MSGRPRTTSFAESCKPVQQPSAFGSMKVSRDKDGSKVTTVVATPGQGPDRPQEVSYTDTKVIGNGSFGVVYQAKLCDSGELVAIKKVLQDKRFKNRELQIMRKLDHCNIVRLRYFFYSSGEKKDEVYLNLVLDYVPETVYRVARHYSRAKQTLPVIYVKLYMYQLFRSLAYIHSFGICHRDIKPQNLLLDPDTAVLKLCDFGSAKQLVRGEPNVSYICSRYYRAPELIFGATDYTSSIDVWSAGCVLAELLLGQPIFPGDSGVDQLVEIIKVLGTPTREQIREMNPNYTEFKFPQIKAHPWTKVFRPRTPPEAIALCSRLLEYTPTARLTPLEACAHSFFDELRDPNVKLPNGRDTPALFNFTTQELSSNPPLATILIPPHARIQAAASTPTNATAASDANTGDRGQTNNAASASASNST
In data set [4] the target is Rho-associated protein kinase 1 (Homo sapiens) (UniProt Q13464). The data set can be described thus: Inhibition of ROCK1 at 1 uM.
Sequence of Rho-associated protein kinase 1 (Homo sapiens) (Q13464 2-1354 limits assumed): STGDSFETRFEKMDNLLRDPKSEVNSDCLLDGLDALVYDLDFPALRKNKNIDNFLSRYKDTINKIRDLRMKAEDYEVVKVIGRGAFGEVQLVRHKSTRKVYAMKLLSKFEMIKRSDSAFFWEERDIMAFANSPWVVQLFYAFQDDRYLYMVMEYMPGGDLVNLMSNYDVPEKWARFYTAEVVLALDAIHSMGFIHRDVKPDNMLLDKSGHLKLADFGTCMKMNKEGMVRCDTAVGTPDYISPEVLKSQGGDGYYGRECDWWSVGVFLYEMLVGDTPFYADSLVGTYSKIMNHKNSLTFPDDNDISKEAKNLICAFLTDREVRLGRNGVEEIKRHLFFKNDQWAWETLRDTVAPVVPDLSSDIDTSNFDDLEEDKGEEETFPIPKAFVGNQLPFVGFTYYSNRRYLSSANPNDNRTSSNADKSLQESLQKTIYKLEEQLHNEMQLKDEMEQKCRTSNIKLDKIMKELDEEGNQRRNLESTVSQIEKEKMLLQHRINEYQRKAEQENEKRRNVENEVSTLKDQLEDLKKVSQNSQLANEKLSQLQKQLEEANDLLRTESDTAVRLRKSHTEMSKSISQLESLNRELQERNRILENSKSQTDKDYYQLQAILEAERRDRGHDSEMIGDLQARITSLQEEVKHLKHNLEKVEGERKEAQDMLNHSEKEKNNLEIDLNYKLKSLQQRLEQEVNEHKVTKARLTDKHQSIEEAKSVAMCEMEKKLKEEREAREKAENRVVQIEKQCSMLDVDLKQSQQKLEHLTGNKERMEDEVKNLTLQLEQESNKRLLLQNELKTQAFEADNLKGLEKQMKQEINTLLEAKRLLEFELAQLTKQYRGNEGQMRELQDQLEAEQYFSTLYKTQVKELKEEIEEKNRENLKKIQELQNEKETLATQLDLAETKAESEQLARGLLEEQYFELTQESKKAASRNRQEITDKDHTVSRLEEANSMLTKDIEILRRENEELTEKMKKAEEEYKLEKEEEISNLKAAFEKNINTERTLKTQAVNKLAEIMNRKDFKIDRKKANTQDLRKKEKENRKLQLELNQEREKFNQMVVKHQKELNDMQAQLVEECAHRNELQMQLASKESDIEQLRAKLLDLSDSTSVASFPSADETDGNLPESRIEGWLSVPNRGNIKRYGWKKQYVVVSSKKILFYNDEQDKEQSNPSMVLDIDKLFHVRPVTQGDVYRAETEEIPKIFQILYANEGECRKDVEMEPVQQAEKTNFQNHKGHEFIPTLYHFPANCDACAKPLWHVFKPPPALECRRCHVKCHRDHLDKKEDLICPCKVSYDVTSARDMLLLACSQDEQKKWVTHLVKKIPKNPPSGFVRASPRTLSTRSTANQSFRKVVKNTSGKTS
Data set [5] is described as follows: Clearance in human liver microsomes. The class given is ADME, Microsome. The note with it: read-out: CLH. For orientation: Liver microsomes are vesicles of endoplasmic reticulum, rich in cytochrome P450 enzymes.
For data set [6], the target named is T2, Glycogen synthase kinase-3 beta. Kind of data set: Inhibition of GSK3-beta.
Target sequence in this assay (P49841 whole entry): as the sequence (P49841 whole entry, looked up) above
Data set [7] has as its target T3, Aurora kinase A (Homo sapiens) (UniProt O14965).
T3 sequence (whole entry): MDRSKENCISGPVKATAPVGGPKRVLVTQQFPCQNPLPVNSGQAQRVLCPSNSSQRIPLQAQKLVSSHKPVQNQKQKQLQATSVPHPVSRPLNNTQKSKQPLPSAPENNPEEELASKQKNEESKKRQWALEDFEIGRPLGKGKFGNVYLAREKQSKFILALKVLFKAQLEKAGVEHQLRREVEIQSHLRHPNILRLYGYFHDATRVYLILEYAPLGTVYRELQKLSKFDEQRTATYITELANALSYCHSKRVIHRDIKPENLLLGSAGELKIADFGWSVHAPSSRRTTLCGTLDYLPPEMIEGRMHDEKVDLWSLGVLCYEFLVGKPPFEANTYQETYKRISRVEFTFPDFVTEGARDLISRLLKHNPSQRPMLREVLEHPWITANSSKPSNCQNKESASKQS
The data set can be described thus: Inhibition of STK6 at 1 uM.

For data set [8], the target named is T4, RAC-alpha serine/threonine-protein kinase (Homo sapiens, UniProt P31749). Kind of data set: Inhibition of AKT1 at 1 uM.
In data set [9] the target is Vascular endothelial growth factor receptor 2 (Homo sapiens) (UniProt P35968). Kind of data set: Inhibition of KDR at 1 uM.
Data set [10] addresses Casein kinase II subunit alpha' (Homo sapiens) (UniProt P19784). Kind of data set: Inhibition of CSNK2A2 at 1 uM.
Data set [11] addresses T5, 3-phosphoinositide-dependent protein kinase 1 (Homo sapiens, UniProt O15530).
T5 sequence (O15530 whole entry): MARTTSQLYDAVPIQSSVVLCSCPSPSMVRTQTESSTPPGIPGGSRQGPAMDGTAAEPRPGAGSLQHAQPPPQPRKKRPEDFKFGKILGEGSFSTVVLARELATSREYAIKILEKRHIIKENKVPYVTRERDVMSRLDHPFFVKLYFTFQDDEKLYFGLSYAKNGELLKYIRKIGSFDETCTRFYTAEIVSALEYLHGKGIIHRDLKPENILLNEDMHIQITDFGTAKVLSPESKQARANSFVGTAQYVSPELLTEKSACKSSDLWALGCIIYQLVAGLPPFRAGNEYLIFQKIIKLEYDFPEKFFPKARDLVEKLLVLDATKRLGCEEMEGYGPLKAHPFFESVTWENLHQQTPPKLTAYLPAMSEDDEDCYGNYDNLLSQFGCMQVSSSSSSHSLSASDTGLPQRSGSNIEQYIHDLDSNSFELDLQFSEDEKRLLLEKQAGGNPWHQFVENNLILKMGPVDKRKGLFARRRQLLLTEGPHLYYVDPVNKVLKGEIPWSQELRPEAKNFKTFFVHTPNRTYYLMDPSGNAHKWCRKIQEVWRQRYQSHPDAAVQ
Kind of data set: Inhibition of PDK1-mediated AKT1 phosphorylation at T308 in human SKOV3 cells after 2 hrs by ELISA. The class given is cell-based, SK-OV-3. The method in brief:
(§1)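 Cells seeded at 50,000 per well and left to adhere overnight. Inhibitor was added as a 3-fold serial dilution from 0.0169 nM to 10 μM for 2 h, then cells were lysed. Lysates were tested in a commercial pAKT-T308 sandwich ELISA per the kit protocol. IC50 from duplicates, each run repeated at least twice.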

Data set [12] addresses Serine/threonine-protein kinase Chk2 (Homo sapiens) (UniProt O96017). Kind of data set: Inhibition of CHEK2 at 1 uM.
In data set [13] the target is T5, 3-phosphoinositide-dependent protein kinase 1. The data set can be described thus: Inhibition of PDK1-mediated AKT1 phosphorylation at T308 in human A549 cells after 2 hrs by ELISA. It is filed as cell-based. The method in brief: as §1
For orientation: ELISA stands for enzyme-linked immunosorbent assay.

Data set [14] addresses T4, RAC-alpha serine/threonine-protein kinase. The data set can be described thus: Inhibition of His-tagged AKT1 using 5FAM-GRPRTSSFAEGCONH2 as substrate by fluorescence based assay.
The target in data set [15] is High affinity nerve growth factor receptor (Homo sapiens, UniProt P04629). Kind of data set: Inhibition of NTRK1 at 1 uM.
Sequence of High affinity nerve growth factor receptor (P04629 33-796 limits assumed): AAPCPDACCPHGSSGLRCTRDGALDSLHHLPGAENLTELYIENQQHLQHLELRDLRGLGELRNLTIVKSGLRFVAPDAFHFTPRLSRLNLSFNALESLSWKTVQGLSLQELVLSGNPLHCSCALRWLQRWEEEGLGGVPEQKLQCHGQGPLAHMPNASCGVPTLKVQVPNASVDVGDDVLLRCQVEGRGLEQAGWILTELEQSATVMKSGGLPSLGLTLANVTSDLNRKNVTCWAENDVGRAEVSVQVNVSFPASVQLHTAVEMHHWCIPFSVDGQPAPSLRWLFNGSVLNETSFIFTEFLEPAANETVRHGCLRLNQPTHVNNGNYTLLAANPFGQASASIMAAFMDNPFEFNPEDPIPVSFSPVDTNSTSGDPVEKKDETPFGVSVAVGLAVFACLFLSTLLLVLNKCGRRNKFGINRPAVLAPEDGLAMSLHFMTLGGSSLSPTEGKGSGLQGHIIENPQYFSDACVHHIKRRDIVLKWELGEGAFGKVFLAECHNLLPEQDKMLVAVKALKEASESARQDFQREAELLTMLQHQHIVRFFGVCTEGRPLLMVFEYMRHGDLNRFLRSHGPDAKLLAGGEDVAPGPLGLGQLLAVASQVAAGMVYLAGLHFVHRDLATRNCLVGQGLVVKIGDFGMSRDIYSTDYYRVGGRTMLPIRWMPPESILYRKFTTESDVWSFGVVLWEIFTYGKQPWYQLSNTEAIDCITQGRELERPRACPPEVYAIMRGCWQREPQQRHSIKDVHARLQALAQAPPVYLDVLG

Sequence of Serine/threonine-protein kinase Chk2 (Homo sapiens) (O96017 whole entry): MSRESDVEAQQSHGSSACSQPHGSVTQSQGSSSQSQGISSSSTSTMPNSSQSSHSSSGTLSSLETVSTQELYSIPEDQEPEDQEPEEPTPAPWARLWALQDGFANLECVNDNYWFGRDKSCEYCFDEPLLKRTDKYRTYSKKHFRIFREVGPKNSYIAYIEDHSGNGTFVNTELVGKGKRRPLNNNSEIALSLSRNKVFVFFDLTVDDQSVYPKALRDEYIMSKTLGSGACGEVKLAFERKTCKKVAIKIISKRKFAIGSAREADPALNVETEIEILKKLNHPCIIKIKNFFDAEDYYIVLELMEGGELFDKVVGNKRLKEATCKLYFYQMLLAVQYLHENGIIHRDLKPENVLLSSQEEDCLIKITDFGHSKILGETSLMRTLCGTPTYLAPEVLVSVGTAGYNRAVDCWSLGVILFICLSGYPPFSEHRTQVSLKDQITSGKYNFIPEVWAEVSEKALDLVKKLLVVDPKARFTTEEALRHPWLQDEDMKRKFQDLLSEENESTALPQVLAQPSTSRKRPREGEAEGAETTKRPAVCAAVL
Sequence of Casein kinase II subunit alpha' (Homo sapiens) (P19784 whole entry, looked up): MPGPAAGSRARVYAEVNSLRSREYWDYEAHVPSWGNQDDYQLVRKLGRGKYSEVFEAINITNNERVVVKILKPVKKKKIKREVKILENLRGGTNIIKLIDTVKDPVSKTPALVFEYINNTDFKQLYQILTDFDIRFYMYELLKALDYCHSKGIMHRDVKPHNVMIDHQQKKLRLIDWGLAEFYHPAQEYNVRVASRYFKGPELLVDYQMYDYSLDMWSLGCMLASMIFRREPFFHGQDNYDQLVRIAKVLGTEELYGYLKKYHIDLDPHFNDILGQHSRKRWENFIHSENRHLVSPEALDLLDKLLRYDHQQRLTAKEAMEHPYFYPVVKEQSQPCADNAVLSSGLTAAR

Regarding `CC(=O)N1CC[C@@H](Nc2cncc(C(=O)c3cn(C(C)C)c4ncnc(N)c34)n2)[C@H]1c1ccccc1`, the inhibition is 4% in data set [1]; -5% in [2]; 42% in data set [3]; -5% in [4]; 54% in data set [7]; 15% in data set [8]. Also, the inhibition is 34% in [9], 2% in data set [10], 94% in data set [12] and 59% in data set [15]. Also, the microsomal CLint in data set [5] was 110 µL/min/mg. For the same molecule, the IC50 in data set [6] is 860 nM; in [11], 200 nM; in data set [13] it was 300 nM. Besides, the Ki in data set [14] is 1100 nM.
Take `CC(=O)N1CC[C@@H](Nc2cncc(C(=O)c3cn(C(C)C)c4ncnc(N)c34)n2)[C@H]1c1ccc(F)cc1`: the inhibition was 3% in data set [1]; 4% in data set [2]; 76% in data set [3]; 5% in data set [4]; 80% in [7]; 57% in data set [8]. Further, the inhibition in [9] is 51%; in [10], 8%; in [12], 99%; in data set [15], 63%. In addition, in data set [5], the microsomal CLint stood at 120 µL/min/mg. In addition, the IC50 in data set [6] amounted to 340 nM; in [11], 70 nM; in data set [13], 80 nM. In data set [14], this molecule gave a Ki of 360 nM.
Consider `CC(C)n1cc(C(=O)c2cncc(N[C@@H]3CCN(C=O)[C@@H]3c3ccc(F)cc3)n2)c2c(N)ncnc21`, for which the inhibition in data set [1] is 4%; in data set [2], -1%; in [3], 66%; in [4], 4%; in data set [7] it was 81%; in data set [8], 62%. Further, the inhibition in data set [9] was determined as 49%; in [10] it was 4%; in [12] it was 98%; in [15], 74%. Also, in data set [5], the microsomal CLint came out at 62 µL/min/mg. Further, the IC50 in [6] was found to be 180 nM; in data set [11] it was 70 nM; in data set [13], 50 nM. For the same molecule, the affinity in data set [14], expressed as Ki, was 170 nM.
